The values below come from PubChem BioAssay AID623889 (Vanderbilt Specialized Chemistry Center, 2012).

This test has as its target Metabotropic glutamate receptor 4 (Rattus norvegicus) (UniProt P31423). Kind of test: rat mGlu4 modulators, glutamate EC50 fold shift, SAR follow-up, mGlu4 lead optimization, HEK/GIRK cells, thallium flux (AID 623889). The settings on record: at 30 µM, stronger effect = higher value; for glutamate max response: measured here: glutamate maximal response with compound. Put shortly:
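incubation = compound pre-incubation about 2.5 min before glutamate addition | assay system = HEK cells stably co-expressing GIRK channel, M4 receptor and rat mGlu4 | technique = FluoZin-2 fluorescence thallium flux | dosing = one compound dose, 30 µM final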

“And” between values parts separate entries of the source, which are not always exact repeats. Identical values can stand only once.

Sequence of Metabotropic glutamate receptor 4 (Rattus norvegicus) (P31423 whole entry, looked up): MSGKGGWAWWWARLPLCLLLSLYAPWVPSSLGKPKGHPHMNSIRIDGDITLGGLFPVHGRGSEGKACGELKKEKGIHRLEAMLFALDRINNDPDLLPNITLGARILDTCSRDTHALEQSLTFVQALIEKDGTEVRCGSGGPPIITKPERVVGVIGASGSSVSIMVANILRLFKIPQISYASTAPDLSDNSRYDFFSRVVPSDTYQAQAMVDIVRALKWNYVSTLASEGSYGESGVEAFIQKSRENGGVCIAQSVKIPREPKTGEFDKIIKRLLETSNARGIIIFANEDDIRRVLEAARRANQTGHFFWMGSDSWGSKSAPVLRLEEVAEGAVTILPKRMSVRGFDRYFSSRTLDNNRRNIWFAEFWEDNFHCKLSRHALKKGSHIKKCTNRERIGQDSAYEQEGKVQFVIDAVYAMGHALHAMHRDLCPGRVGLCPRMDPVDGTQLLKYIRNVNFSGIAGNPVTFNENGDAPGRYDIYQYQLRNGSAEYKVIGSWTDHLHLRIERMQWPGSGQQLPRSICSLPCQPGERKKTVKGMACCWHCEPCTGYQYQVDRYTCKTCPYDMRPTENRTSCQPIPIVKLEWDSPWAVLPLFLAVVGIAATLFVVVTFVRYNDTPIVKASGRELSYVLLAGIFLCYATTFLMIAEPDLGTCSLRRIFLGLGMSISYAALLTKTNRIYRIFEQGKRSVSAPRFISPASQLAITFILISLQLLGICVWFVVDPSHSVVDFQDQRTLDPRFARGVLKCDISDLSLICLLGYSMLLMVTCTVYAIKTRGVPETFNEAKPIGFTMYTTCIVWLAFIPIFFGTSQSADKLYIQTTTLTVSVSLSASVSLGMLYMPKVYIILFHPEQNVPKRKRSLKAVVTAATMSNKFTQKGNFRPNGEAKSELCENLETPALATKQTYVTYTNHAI

For the compound `COc1cc2nc(-c3ccccn3)[nH]c2cc1Cl`, the fold shift is 3.21 and the glutamate max response turned out to be 90.9%.
Regarding `O=C(Nc1ccc2cn[nH]c2c1)c1ccccn1`, the fold shift was 11.9 and the glutamate max response was 103%.
As for `Clc1cccc(Nc2noc3cccnc23)c1`, the fold shift is 31.1 and 22.7 and 17.8; the glutamate max response is 90.3% and 98.5% and 99.1%.
On to `CC(C)N(C(=O)c1ccccn1)c1cccc(Cl)c1`, for which the fold shift was 3.16 and the glutamate max response came to 108%.
For `Clc1cccc(Nc2ncnc3cccnc23)c1`, the fold shift is 4.02 and the glutamate max response worked out at 87.2%.
The corresponding values for `Fc1cccc(Nc2noc3cccnc23)c1` are 8.9 and 93.6%.
For the compound `Clc1ccc2nc(-c3ccccn3)[nH]c2c1`, the fold shift is 15.3 and the glutamate max response is 87.2%.
The corresponding values for `O=C(Nc1cccc(Cl)c1)c1ccccn1` are 30.2 and 88.8%.
In the case of `O=C(Nc1ccc2c(c1)C(=O)NC2=O)c1ccccn1`, the fold shift was 2.52 and the glutamate max response came to 105%.
For `FC(F)Oc1cccc(Nc2noc3cccnc23)c1`, the fold shift is 21.7 and 16.3; the glutamate max response was 98.4% and 99.7%.
Take `COc1cc(Nc2noc3cccnc23)ccc1Cl`: the fold shift was 6.67 and the glutamate max response stood at 84.3%.
